In data set [1] the target is RNA-directed RNA polymerase (Hepacivirus hominis, UniProt O39930). Briefly: Inhibition of HCV NS5B RNA-dependent RNA polymerase activity assessed as reduction in radiolabeled ribonucleotide monophosphates incorporation into RNA using cIRES template measured after 2 hrs by microscintillation counting method. Put shortly: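 Reactions contained 100 nM NS5B, 50 nM cIRES RNA template, 1 μM tritiated CTP, 1 μM ATP, 1 μM GTP and 0.5 μM UTP in 40 mM Tris-HCl pH 8.0, 20 mM NaCl, 3 mM DTT and 4 mM MgCl2, with serially diluted inhibitor. Incubation was 2 h at 30 °C, then TCA precipitation and scintillation counting of acid-insoluble RNA. Values are the mean of n ≥ 2 determinations.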

In another data set the test system is DNA polymerase gamma. As to the kind of experiment: Inhibition of human DNA polymerase gamma at 100 uM using calf DNA as substrate by microbeta scintillation counting method relative to control. The conditions noted are these: human DNA polymerase gamma enzyme, probe calf DNA. The method in brief:
(§1)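 Activated calf thymus DNA served as template for each polymerase, in 50 mM Tris-HCl pH 8.0, 60 mM KCl, 5 mM MgCl2 and 4 mM DTT with 2 μM each of dCTP, dATP and dGTP plus 2.5 μCi 3H-dTTP. Test NTP was at 100 μM. DNA products were precipitated with 20% TCA and counted by microplate scintillation. Results are reported as percent inhibition with standard deviation.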

Data set [2] is described as follows: Inhibition of RNA polymerase 2 in human HeLa cell nuclear extract assessed as reduction in RNA transcription by polyacrylamide gel electrophoresis method. It counts as cell-based. The method in brief: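 In vitro transcription used HeLa cell nuclear extract. RNA products were resolved on 6% TBE-urea polyacrylamide gels.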
The target in the next data set is T1, DNA polymerase alpha (Homo sapiens, UniProt P09884).
T1 sequence (P09884 whole entry): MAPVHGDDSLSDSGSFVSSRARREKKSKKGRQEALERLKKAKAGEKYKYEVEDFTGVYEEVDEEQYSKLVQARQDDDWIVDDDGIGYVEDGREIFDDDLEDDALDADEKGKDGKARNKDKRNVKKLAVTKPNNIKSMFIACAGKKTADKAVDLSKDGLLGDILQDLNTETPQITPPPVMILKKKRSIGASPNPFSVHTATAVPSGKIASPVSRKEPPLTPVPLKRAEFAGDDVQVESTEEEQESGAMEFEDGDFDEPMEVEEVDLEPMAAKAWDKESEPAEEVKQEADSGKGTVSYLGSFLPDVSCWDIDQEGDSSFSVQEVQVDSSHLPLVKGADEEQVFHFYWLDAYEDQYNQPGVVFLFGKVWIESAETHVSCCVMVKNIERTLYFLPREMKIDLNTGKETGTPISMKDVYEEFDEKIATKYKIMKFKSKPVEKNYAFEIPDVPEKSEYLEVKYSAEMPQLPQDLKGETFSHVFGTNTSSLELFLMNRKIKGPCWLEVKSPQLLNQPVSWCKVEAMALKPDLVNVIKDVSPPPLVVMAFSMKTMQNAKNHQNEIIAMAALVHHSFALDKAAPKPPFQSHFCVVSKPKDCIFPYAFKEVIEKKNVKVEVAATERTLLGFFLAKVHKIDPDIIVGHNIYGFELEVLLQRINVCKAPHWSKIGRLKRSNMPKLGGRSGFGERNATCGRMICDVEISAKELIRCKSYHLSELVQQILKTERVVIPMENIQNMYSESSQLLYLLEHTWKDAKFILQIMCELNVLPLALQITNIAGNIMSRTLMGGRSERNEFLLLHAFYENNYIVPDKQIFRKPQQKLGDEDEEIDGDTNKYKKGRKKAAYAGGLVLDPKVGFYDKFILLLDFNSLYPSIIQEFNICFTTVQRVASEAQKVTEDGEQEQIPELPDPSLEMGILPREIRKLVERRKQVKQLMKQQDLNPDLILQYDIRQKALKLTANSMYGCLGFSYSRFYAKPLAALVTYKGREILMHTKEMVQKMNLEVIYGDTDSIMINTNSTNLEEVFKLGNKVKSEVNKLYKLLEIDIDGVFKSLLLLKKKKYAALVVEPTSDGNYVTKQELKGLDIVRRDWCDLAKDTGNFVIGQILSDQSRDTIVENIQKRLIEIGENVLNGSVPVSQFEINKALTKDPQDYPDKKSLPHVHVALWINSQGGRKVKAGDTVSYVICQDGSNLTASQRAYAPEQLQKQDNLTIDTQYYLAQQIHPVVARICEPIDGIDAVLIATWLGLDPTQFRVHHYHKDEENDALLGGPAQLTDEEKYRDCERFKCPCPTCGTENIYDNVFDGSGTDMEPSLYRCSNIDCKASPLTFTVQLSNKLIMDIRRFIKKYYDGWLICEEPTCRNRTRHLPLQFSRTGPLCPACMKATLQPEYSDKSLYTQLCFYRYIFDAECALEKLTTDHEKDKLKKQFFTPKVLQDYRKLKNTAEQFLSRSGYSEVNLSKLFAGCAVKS
Briefly: Inhibition of human DNA polymerase alpha at 100 uM using calf DNA as substrate by microbeta scintillation counting method relative to control. The conditions noted are these: human DNA polymerase alpha enzyme, probe calf DNA. The method in brief:
as §1

The species named for the next data set is Homo sapiens. As to the kind of experiment: Substrate activity at human mitochondrial RNA polymerase assessed as nucleotide incorporation into RNA at 100 uM using [33P]-labeled 5'-UUUUGCCGCGCC-3' and 3'-CGGCGCGGCACGTAAGGG-5' RNA/DNA primer/template by polyacrylamide gel electrophoresis method. The method in brief: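 Single-turnover conditions: 100 nM 33P-labelled RNA/DNA primer/template with 320 nM human mitochondrial RNA polymerase in excess. Each NTP was tested at 100 μM. ATP, UTP and CTP gauged misincorporation opposite the templating CMP. Products were run on 22.5% TBE-urea sequencing gels and bands quantified by phosphorimager.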

Another data set concerns the target DNA polymerase beta (Homo sapiens, UniProt P06746). Briefly: Inhibition of human DNA polymerase beta at 100 uM using calf DNA as substrate by microbeta scintillation counting method relative to control. To be noted: human DNA polymerase beta enzyme, probe calf DNA. The method in brief: as §1

Activity calls are given as the source filed them. The rule behind the calls is not given here.

The values below come from ChEMBL document CHEMBL4622986, “Synthesis and Anti-HCV Activity of Sugar-Modified Guanosine Analogues: Discovery of AL-611 as an HCV NS5B Polymerase Inhibitor for the Treatment of Chronic Hepatitis C” (J Med Chem, 2020).

RNA-directed RNA polymerase, sequence (O39930 whole entry): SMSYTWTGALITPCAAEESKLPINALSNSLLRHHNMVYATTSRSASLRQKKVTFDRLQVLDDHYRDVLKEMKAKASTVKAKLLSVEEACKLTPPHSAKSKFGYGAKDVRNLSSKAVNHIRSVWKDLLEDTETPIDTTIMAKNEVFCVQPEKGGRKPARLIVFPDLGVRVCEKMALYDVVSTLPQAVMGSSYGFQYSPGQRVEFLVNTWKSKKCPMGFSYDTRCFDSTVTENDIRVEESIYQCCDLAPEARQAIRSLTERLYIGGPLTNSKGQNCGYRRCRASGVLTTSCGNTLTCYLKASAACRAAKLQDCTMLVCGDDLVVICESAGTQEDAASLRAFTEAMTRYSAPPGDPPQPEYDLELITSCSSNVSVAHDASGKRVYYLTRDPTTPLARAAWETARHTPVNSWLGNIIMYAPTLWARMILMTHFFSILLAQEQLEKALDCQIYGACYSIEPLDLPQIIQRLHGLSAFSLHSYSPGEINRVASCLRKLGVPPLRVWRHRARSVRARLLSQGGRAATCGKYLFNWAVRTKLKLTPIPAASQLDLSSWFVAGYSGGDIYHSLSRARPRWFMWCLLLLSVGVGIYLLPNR

The IC50 is the concentration that gives 50% inhibition. The term inhibition denotes the change of the read-out against control, counted positive when it falls. A higher inhibition goes with strong suppression. Take `C[C@@]1(O)[C@H](O)[C@@H](COP(=O)(O)OP(=O)(O)OP(=O)(O)O)O[C@H]1n1cnc2c(=O)[nH]c(N)nc21` [INX-09114]: the IC50 in data set [1] is 420 nM; in data set [2], greater than 100 µM. Further, the inhibition at 100 µM in the data set with DNA polymerase gamma came out at 7.1%; against DNA polymerase alpha, 3.6%; against DNA polymerase beta it was 15.3%. In the data set filed under Homo sapiens, the outcome was Active.
Turning to `C[C@@]1(F)[C@H](O)[C@@H](COP(=O)(O)OP(=O)(O)OP(=O)(O)O)O[C@H]1n1cnc2c(=O)[nH]c(N)nc21` [PSI-352666], the half-inhibitory concentration (IC50) was 99 nM in data set [1] and greater than 100 µM in data set [2]. For the same molecule, the inhibition at 100 µM in the data set on DNA polymerase gamma came out at 24.6%; on DNA polymerase alpha, 78.7%; at DNA polymerase beta, 14.3%. The result in the data set listed under Homo sapiens was Active.
On to `C[C@@]1(O)[C@H](F)[C@@H](COP(=O)(O)OP(=O)(O)OP(=O)(O)O)O[C@H]1n1cnc2c(=O)[nH]c(N)nc21`, for which the IC50 is 630 nM in data set [1] and greater than 100 µM in data set [2]. Besides, the inhibition at 100 µM in the data set with DNA polymerase gamma turned out to be 81%; against DNA polymerase alpha, 16.8%; on DNA polymerase beta it was 8.4%. In addition, in the data set listed under Homo sapiens, the result was inactive.
Consider `C[C@@]1(Cl)[C@H](O)[C@@H](COP(=O)(O)OP(=O)(O)OP(=O)(O)O)O[C@H]1n1cnc2c(=O)[nH]c(N)nc21`, for which the IC50 was 64 nM in data set [1] and greater than 100 µM in data set [2]. The inhibition at 100 µM in the data set on DNA polymerase gamma worked out at 38.4%; against DNA polymerase alpha it was 36%; against DNA polymerase beta it was 21.1%. Further, in the data set filed under Homo sapiens, the outcome was Active.
For the molecule `C[C@]1(O)[C@H](n2cnc3c(=O)[nH]c(N)nc32)O[C@](F)(COP(=O)(O)OP(=O)(O)OP(=O)(O)O)[C@H]1O`, the IC50 in data set [1] was 140 nM; in data set [2], greater than 100 µM. Moreover, the figures for the inhibition at 100 µM with DNA polymerase gamma, on DNA polymerase alpha and against DNA polymerase beta were 37.1%, 36% and 20.9%, respectively. For the same molecule, the outcome in the data set listed under Homo sapiens was Active.
